# Bioassay records as filed in PubChem BioAssay.
# In the library only some 4.6% were active in any assay of this set; here they are far more common.
# HDAC3 inh: human HDAC3 inhibition; O15379; recombinant HDAC3, fluorogenic peptide/trypsin coupled, fluorescence; inhibition, % at 8.3 µM; 0.15% of 320,000 active; in the data active means inhibition above about 26%, passing the limit was not always enough
# Rtt109 Vps75: blocks Candida albicans Rtt109/Vps75 acetyltransferase activity | inhibition, % at 34.9 µM | purified Rtt109/Vps75, ThioGlo CoA-SH fluorescence, 4 h | Q5AAJ8 | 0.16% of 330,000 active | AID 540336;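 active means inhibition of at least 50% in every replicate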
# UCH37 inh: inhibitors of human deubiquitinating enzyme UCH37 | Q9Y5K5 | purified proteasome/UCH37, Ub-AMC cleavage fluorescence | inhibition, % (test concentration not listed) | 0.33% of 330,000 active;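 active means mean inhibition over replicate wells above about 20%, limit read from the data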;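 further: 0% = compound-free wells with enzyme and 100% = wells lacking proteasome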
# Target sequence (Q9Y5K5 whole entry, looked up): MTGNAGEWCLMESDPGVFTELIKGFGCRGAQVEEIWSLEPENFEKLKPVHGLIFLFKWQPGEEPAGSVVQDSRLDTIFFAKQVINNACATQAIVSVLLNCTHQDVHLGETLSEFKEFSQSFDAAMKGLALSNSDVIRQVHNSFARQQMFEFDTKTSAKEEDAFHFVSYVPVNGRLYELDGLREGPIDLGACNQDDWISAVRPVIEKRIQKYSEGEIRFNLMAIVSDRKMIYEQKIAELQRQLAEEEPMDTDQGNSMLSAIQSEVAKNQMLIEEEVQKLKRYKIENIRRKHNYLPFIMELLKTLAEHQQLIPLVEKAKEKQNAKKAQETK
#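 Schedule: 30 min plus 25 min, room temperature / Material: human UCH37 within purified proteasomes / Technique: AMC fluorescence intensity at 355/460 nm / Buffer or medium: pH 7.4 Tris-HCl (50 mM) with ovalbumin, ATP-MgCl2, DTT / Controls: wells without proteasome as full block, compound-free enzyme plus substrate as uninhibited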
# M18AAP inhibitor: PfM18AAP enzyme inhibition. recombinant PfM18AAP, H-Glu-NHMec fluorogenic cleavage. inhibition, % at 7.35 µM. 1.2% of 290,000 active. AID 1822;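 active means inhibition above the campaign mean inhibition over all tested compounds plus 3 SD, cut at about 28% in these data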;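 further: 0% = plate median of test compound wells and 100% = 2 mM ZnCl2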
# FAS-TE inh: FAS thioesterase (human) inhibition | 0.67% of 360,000 active | AID 602261 | recombinant FAS-TE, OMFH fluorogenic substrate, fluorescence endpoint | P49327 | inhibition, % at 15 µM;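 active means compounds whose normalised, plate-corrected inhibition of enzyme fluorescence in the single-dose primary screen is 50% or more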;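 further: 0% = DMSO with enzyme and 100% = substrate without enzyme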
# ALR H2O2 inh: blocks human ALR sulfhydryl oxidase activity | 3.8% of 290,000 active | purified ALR, DTT oxidation, H2O2 HRP-luminol luminescence | inhibition, % (concentration not given with the values) | AID 485317;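 active means mean replicate inhibition above about 79%, with every replicate also reaching it, limit read from the data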
# The depositor's hits bear a star; ? = inconclusive; . = no result shown.
SMILES,HDAC3 inh,Rtt109 Vps75,UCH37 inh,M18AAP inhibitor,FAS-TE inh,ALR H2O2 inh
Cc1cc(C)c(S(=O)(=O)N2CCN(c3ccc([N+](=O)[O-])c(-n4nc(C)cc4C)c3)CC2)c(C)c1,3,3,8,-3,37,-7
CC(C)C1C(=NO)CC(c2ccccc2)NC1c1ccccc1 (centres undefined),.,.,6,.,.,.
CC(=NNC(=O)c1ccccc1)c1ccc2c(c1)OCO2,.,.,3,.,.,.
Cc1ccc(CN(Cc2cc3cc4c(cc3[nH]c2=O)OCCO4)Cc2nnnn2Cc2ccco2)cc1,-6,7,-76,30*,1,-4
O=c1cc2oc3cc(O)c(O)cc3c(-c3ccccc3O)c-2cc1O,.,-4,15,44*,-2,.
O=C(NN=Cc1cc(Br)c(O)c(Br)c1O)c1cccnc1,.,.,5,.,.,.
Cc1cc2nc3c(=O)n(CCc4ccccc4)c(=O)[nH]c3nc2cc1N,3,?,7,34*,-142,-4
CCOC(=O)N1CCN(Cc2cc(=O)oc3ccc4ccccc4c23)CC1,-12,-15,.,0,10,-18
O=C(O)c1cccc(NC(=O)c2cccc(S(=O)(=O)Nc3cccc([N+](=O)[O-])c3)c2)c1,3,0,5,10,-4,76*
CC(=O)Nc1ccc(SCC(=O)Nc2sccc2C#N)cc1,3,-5,5,-7,0,99*
NS(=O)(=O)c1ccc(CCNC(=O)CSc2ccc3ccccc3c2)cc1,-3,6,0,6,-2,99*
CCn1c(CN(C)c2ccccc2)nc2ccccc21,-1,6,1,0,-4,98*
COC(=O)c1ccc(CSc2nc3ccc(Cl)cc3[nH]2)o1,7,0,1,-5,.,97*
O=C(NN=Cc1ccccc1Cl)c1cccc(F)c1,.,.,3,.,.,.
NC(=S)NN=Cc1coc2ccc(Cl)cc2c1=O,.,.,2,.,.,.
O=C(NN=Cc1ccc(N2CCOCC2)o1)c1ccccc1[N+](=O)[O-],.,.,15,.,.,.
CC(CC(=O)N(C(C)C)C(C)C)=NNC(=O)COc1ccc(Cl)cc1Cl,.,.,5,.,.,.
O=C(O)c1ccc(CSc2nnc(-c3ccc(Cl)cc3)o2)cc1,0,-8,-1,-2,-5,-3
CC(=NNS(=O)(=O)c1ccc(C)cc1)c1c(O)c2ccccc2oc1=O,.,.,10,.,.,.
O=[N+]([O-])c1ccc(O)c(NC(=S)Nc2ccccc2)c1,-6,14,9,9,12,98*
Cc1cccc(Nc2ncnc(N)c2[N+](=O)[O-])n1,2,1,9,3,-10,-5
COc1ccc(CN2C(=O)C(C)Oc3ccccc32)cc1 (centres undefined),-4,0,7,6,10,5
COCc1cc(Sc2ccc(Br)cc2)nc(-c2ccccc2)n1,-4,-6,3,1,19,99*
CC(C)Cn1c(=S)[nH]c2cc(C(=O)O)ccc2c1=O,0,2,0,16,-2,1
O=C(COC(=O)c1ccc([N+](=O)[O-])o1)NCCCc1ccccc1,-7,-5,20*,.,-4,-14
SMILES,HDAC3 inh,Rtt109 Vps75,UCH37 inh,M18AAP inhibitor,FAS-TE inh,ALR H2O2 inh
O=C(c1cccs1)N1CCN(c2ccc(F)cc2)CC1,0,-22,-3,-1,-4,.
CCOc1ccccc1N(CC(=O)NN=Cc1cc(Br)ccc1OC)S(C)(=O)=O,.,.,3,.,.,.
CC(=O)NS(=O)(=O)c1ccc(NC(=O)c2cccc(S(=O)(=O)N3CCc4ccccc43)c2)cc1,-2,7,3,6,2,97*
CCOC(=O)c1c(NC(=O)CSc2nc3ccccc3s2)sc(C)c1C,2,-1,-1,30*,14,98*
CC(=O)n1c2ccccc2c2nc(NC(C)C)sc21,5,2,3,-1,-8,99*
Cc1ccc[n+](CC(=O)/C=C2\N(C)c3ccccc3C2(C)C)c1,6,15,20*,7,-8,-50
COC(=O)c1nn(-c2ccccc2)c(Cl)c1C=NO,.,.,3,.,.,.
Cc1cc(=O)[nH]c(N=C(N)Nc2ccc3c(c2)OCCO3)n1,.,.,0,.,.,.
CC(=NNC(=O)c1ccccc1C)c1cccc([N+](=O)[O-])c1,.,.,2,.,.,.
Cc1[nH]c2ccccc2c1CCNC(=O)c1ccc2nccnc2c1,0,9,1,-1,1,.
O=C(O)COc1ccc(Nc2ccccc2)cc1,-1,5,4,12,-4,99*
CC(=O)C1=C(O)C(=O)N(c2ccc(O)cc2)C1c1ccc([N+](=O)[O-])cc1 (centres undefined),6,0,.,5,0,82*
